Values after ≈ are worked out from the molar mass of the structure shown.
How the values were obtained:
Liver microsome [1] = experiment: Drug metabolism in human liver microsomes assessed as formation of metabolites with retention time of 1.92 mins at 20 uM by UPLC-MS/MS analysis; type: ADME; conditions: 0.032 h
How it was run: (§1)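 Substrate at 20 μM with pooled human liver microsomes (1 mg/mL) in 100 mM potassium phosphate, pH 7.4. 5-min equilibration at 37°C, then NADPH regenerating system added, 60 min at 37°C. Stopped with acetonitrile, liquid–liquid extracted (hexane:ethyl acetate), and dihydroxylated products read by UPLC-MS/MS at MRM m/z 346 > 262.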

Cytochrome P450 1A1 [2] = molecular target: T1, Cytochrome P450 1A1 (Homo sapiens, UniProt P04798); experiment: Drug metabolism of the compound assessed as CYP1A1 (unknown origin)-mediated formation of dihydroxylated metabolites with retention time of 1.73 mins at 5 uM by UPLC-MS/MS analysis; type: ADME; conditions: 104 s
T1 sequence (P04798 whole entry): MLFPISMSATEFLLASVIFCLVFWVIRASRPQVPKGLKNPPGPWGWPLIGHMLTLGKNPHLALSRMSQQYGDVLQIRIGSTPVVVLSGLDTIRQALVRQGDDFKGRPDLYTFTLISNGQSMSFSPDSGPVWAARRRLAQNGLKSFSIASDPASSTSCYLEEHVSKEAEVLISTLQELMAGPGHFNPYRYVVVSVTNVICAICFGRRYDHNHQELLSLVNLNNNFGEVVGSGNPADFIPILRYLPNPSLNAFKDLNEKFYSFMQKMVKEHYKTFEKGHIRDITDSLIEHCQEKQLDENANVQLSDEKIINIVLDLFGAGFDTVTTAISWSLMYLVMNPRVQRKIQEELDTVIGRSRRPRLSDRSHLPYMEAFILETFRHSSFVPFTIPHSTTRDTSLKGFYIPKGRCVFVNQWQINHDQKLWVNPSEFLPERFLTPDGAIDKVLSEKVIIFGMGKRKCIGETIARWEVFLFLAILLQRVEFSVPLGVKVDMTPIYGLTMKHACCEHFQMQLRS
How it was run: (§2)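 cDNA-expressed human CYPs (20 pmol/ml; panel 1A1–3A7) incubated with 5 μM substrate in 100 mM potassium phosphate, pH 7.4. 5-min equilibration at 37°C, then NADPH regenerating system, 60 min at 37°C. Acetonitrile stop, liquid–liquid extraction, UPLC-MS/MS detection of dihydroxylated products. Mean ± SD, n = 3.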

[3] = Ratio of drug level in seminal plasma to blood plasma in human at 100 mg administered every 4 hrs by UPLC-MS/MS analysis; type: ADME, cell-free; conditions: male
Cytochrome P450 2B6 [4] = molecular target: T2, Cytochrome P450 2B6 (Homo sapiens, UniProt P20813); experiment: Drug metabolism of the compound assessed as CYP2B6 (unknown origin)-mediated formation of dihydroxylated metabolites with retention time of 1.56 mins at 5 uM by UPLC-MS/MS analysis; type: ADME; conditions: 0.026 h; how it was run: as §2
T2 sequence (P20813 whole entry): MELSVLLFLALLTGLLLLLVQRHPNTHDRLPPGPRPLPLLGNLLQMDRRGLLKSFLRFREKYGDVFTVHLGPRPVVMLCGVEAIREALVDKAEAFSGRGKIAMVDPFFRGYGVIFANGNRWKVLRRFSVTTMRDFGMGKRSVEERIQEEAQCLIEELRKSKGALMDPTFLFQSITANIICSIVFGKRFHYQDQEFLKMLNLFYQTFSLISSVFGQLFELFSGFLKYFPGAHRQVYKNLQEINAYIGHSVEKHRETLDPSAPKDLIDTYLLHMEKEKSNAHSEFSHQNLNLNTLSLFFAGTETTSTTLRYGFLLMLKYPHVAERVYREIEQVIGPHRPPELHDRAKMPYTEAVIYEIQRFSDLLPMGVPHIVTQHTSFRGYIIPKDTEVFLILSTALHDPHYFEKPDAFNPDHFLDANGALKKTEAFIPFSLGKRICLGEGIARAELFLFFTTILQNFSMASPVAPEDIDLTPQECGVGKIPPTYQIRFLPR

Cytochrome P450 2B6 [5] = molecular target: T2, Cytochrome P450 2B6; experiment: Drug metabolism of the compound assessed as CYP2B6 (unknown origin)-mediated formation of dihydroxylated metabolites with retention time of 1.73 mins at 5 uM by UPLC-MS/MS analysis; type: ADME; conditions: 104 s; how it was run: as §2
Liver microsome [6] = experiment: Drug metabolism in human liver microsomes assessed as formation of metabolites with retention time of 1.73 mins at 20 uM by UPLC-MS/MS analysis; type: ADME; conditions: 104 s; how it was run: as §1
[7] = system: Human immunodeficiency virus 1; experiment: Antiviral activity against HIV1 expressing Env-green fluorescent fusion protein infected in PBMC assessed as inhibition of viral activity after 72 hrs by flow cytometry analysis; type: functional, organism-based; conditions: Human immunodeficiency virus 1, 72 h
How it was run: (§3)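 Activated CD4+ T cells from PBMCs (PHA 0.5 μg/ml, IL-2 100 U/ml, 3 days, 37°C) seeded at 1 × 10^5/well in RPMI + 50% FBS with IL-2. Compound in DMSO (<0.1%) added 3 h before spinoculation with single-round HIV-1 Env-GFP reporter virus. GFP read by flow cytometry after 72 h. Infectivity is fraction unaffected relative to virus-only and no-virus controls.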

[8] = Fraction unbound in human seminal plasma treated with 100 mg of efavirenz administered every 4 hrs by ultrafiltration method; type: ADME
How it was run: (§4)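 Ultrafiltration through 10-kDa membrane of 100 μl sample preincubated 1 h at 37°C, centrifuged at 37°C with filtrate collected every 15 min for 45 min and measured by UPLC-MS/MS. Free level at time zero back-extrapolated by linear regression. […]. For blood plasma, metabolites were spiked into blank plasma lots.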

[9] = Blood plasma concentration in human treated with 100 mg of efavirenz administered […] by UPLC-MS/MS analysis; type: ADME, cell-free
How it was run: (§5)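 Patient samples (subjects on once-daily EFV regimen; paired plasma/CSF from 13 participants) extracted and total metabolite levels quantified by UPLC-MS/MS. Fluorinated EFV analog used as internal standard. MRM detection, calibrated linear 0.5–500 ng/ml. Values reported as median (IQR).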

Cytochrome P450 2B6 [10] = molecular target: T2, Cytochrome P450 2B6; experiment: Drug metabolism of the compound assessed as CYP2B6 (unknown origin)-mediated formation of metabolites with retention time of 1.92 mins at 5 uM by UPLC-MS/MS analysis; type: ADME; conditions: 0.032 h; how it was run: as §2
[11] = Drug level in human cerebrospinal fluid treated with 100 mg of efavirenz administered […] by UPLC-MS/MS analysis; type: ADME, tissue-based; conditions: read-out: Drug uptake; how it was run: as §5
[12] = Blood plasma protein binding in human treated with 100 mg of efavirenz administered every 4 hrs by ultrafiltration method; type: ADME, cell-free; conditions: read-out: PPB (converted); how it was run: as §4
[13] = Seminal plasma concentration in human treated with 100 mg of efavirenz administered every 4 hrs by UPLC-MS/MS analysis; type: ADME, cell-free; conditions: male
[14] = Seminal plasma protein binding in human treated with 100 mg of efavirenz administered every 4 hrs by ultrafiltration method; type: ADME, cell-free; conditions: male, read-out: PPB (converted); how it was run: as §4
Cytochrome P450 1A1 [15] = molecular target: T1, Cytochrome P450 1A1; experiment: Drug metabolism of the compound assessed as CYP1A1 (unknown origin)-mediated formation of dihydroxylated metabolites with retention time of 1.56 mins at 5 uM by UPLC-MS/MS analysis; type: ADME; conditions: 0.026 h; how it was run: as §2
Liver microsome [16] = experiment: Drug metabolism in human liver microsomes assessed as formation of dihydroxylated metabolites with retention time of 1.56 mins at 20 uM by UPLC-MS/MS analysis; type: ADME; conditions: 0.026 h; how it was run: as §1
[17] = Ratio of drug level in seminal plasma to blood plasma in human treated with 100 mg of efavirenz administered every 4 hrs by UPLC-MS/MS analysis; type: ADME, cell-free; conditions: male
Cytochrome P450 2C8 = molecular target: T3, Cytochrome P450 2C8 (Homo sapiens, UniProt P10632); experiment: Drug metabolism of the compound assessed as CYP2C8 (unknown origin)-mediated formation of dihydroxylated metabolites with retention time of 1.92 mins at 5 uM by UPLC-MS/MS analysis; type: ADME; conditions: 0.032 h; how it was run: as §2
T3 sequence (P10632 whole entry): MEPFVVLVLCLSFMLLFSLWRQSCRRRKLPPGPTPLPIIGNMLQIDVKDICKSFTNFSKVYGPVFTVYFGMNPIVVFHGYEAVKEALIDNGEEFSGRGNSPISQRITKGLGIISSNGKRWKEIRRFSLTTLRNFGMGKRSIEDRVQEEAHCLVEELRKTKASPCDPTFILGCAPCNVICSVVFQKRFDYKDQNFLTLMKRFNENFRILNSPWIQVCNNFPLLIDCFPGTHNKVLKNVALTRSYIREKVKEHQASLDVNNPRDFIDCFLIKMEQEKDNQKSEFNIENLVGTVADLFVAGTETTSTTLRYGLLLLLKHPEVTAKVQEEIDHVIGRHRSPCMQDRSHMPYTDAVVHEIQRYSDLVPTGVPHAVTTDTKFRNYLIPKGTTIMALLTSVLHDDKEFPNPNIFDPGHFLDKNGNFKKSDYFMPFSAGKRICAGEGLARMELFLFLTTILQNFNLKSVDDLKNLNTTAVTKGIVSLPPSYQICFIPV

Plasma [18] = experiment: Drug metabolism in human seminal plasma assessed as retention time of dihydroxylated metabolites treated with 100 mg of efavirenz administered every 4 hrs by UPLC-MS/MS analysis; type: ADME, cell-free
Plasma [19] = experiment: Drug metabolism in human seminal plasma assessed as retention time treated with 100 mg of efavirenz administered every 4 hrs by UPLC-MS/MS analysis; type: ADME, cell-free
[20] = Seminal plasma protein binding in human at 100 mg administered every 4 hrs by ultrafiltration method; type: ADME, cell-free; how it was run: as §4
[21] = Drug level in human cerebrospinal fluid; type: ADME, tissue-based; how it was run: as §5
[22] = Blood plasma protein binding in human at 100 mg administered every 4 hrs by ultrafiltration method; type: ADME, cell-free; conditions: read-out: PPB (converted); how it was run: as §4
Plasma [23] = experiment: Total seminal plasma concentration in human; type: ADME, cell-free
Plasma [24] = experiment: Total blood plasma concentration in human; type: ADME, cell-free
[25] = Drug metabolism in human seminal plasma assessed as formation of N- and O-linked glucuronidated metabolite at 100 mg administered every 4 hrs by UPLC-MS/MS analysis; type: ADME, cell-free
[26] = system: Human immunodeficiency virus 1; experiment: Antiviral activity against HIV1; type: functional, organism-based; how it was run: as §3
Plasma [27] = experiment: Drug metabolism in human blood plasma assessed as formation of N- and O-linked glucuronidated metabolite at 100 mg administered every 4 hrs by UPLC-MS/MS analysis; type: ADME, cell-free

| SMILES | Drug metabolism (Liver microsome [1]) | IC50 [7] [µg/mL] | Cp(f) [8] [ng/mL] | concentration [9] [ng/mL] | Drug metabolism (Cytochrome P450 2B6 [10]) | concentration [11] [ng/mL] | fraction unbound at 4 h [12] | concentration at 4 h [13] [ng/mL] | fraction unbound at 4 h [14] | Kp at 4 h [17] | Drug metabolism (Cytochrome P450 2C8) | also measured |
| --- | --- | --- | --- | --- | --- | --- | --- | --- | --- | --- | --- | --- |
| O=C1Nc2c(O)cc(Cl)cc2[C@@](C#CC2CC2)(C(F)(F)F)O1 | metabolite_detected | 0.0422 (≈ 0.127 µM) | 10.16 | 314 | metabolite_detected | 3.37 | 0.0003 | 358 | 0.038 |  |  | Drug metabolism (Cytochrome P450 1A1 [2]): metabolite_detected; Kp at 4 h [3]: 145; Drug metabolism (Cytochrome P450 2B6 [4]): metabolite_detected; Drug metabolism (Cytochrome P450 2B6 [5]): metabolite_detected; Drug metabolism (Liver microsome [6]): metabolite_detected; Drug metabolism (Cytochrome P450 1A1 [15]): metabolite_detected; Drug metabolism (Liver microsome [16]): metabolite_detected |
| O=C1Nc2cc(O)c(Cl)cc2[C@@](C#CC2CC2)(C(F)(F)F)O1 | metabolite_detected | 0.0447 (≈ 0.135 µM) | 6.55 | 8.84 | metabolite_detected |  | 0.0038 | 10.2 | 0.619 | 188 | metabolite_detected |  |
| O=C1Nc2c(O)cc(Cl)cc2[C@@](C#CC2(O)CC2)(C(F)(F)F)O1 |  | 2.24 (≈ 6.44 µM) | 4.04 | 5.63 |  | 0.375 | 0.0039 | 5.43 | 0.846 | 209 |  | Retention time (Plasma [18]): 1.56 min; Retention_time (Plasma [19]): 1.56 min |
| O=C1Nc2ccc(Cl)cc2[C@@](C#CC2CC2)(C(F)(F)F)O1 [EFAVIRENZ] | metabolite_detected | 0.00036 (≈ 0.00114 µM) |  |  | metabolite_detected |  |  |  |  |  | metabolite_detected | PPB [20]: 95.1%; Drug uptake [21]: 19 ng/mL; fraction unbound at 4 h [22]: 0.0018; Cp (Plasma [23]): 95 ng/mL; Cp (Plasma [24]): 2170 ng/mL; Drug metabolism [25]: metabolite_detected; IC50 [26]: 0.00051 µg/mL (≈ 0.00162 µM); Drug metabolism (Plasma [27]): metabolite_detected |
